Measurements of several laboratories.
Protocols differ between the studies behind these lines.
Matrix: plasma

Structure (SMILES)	species	route	dose	setting	AUC(0-t)
Cc1nc(-c2cnc(NC(C)C)n(C)c2=O)ccc1Oc1ccnc(-c2cnn(C)c2)c1	male Sprague-Dawley rat	oral	10 mg/kg		164000 ng·h/mL
COc1ccc2c(Cc3ccccc3F)c3[n+](cc2c1OC)CCc1cc2c(cc1-3)OCO2.[Br-]	rat	intravenous	5 mg/kg		113 ng·h/mL
N#Cc1ccc(Nc2nc(N)cc(Oc3c(F)cc(-c4ccc(C#N)cc4)cc3F)n2)cc1	Sprague-Dawley rat	oral	5 mg/kg		74 ng·h/mL
CCOC(=O)[C@@]12C[C@@H]1[C@@H](n1ccc3c(NC)nc(C#Cc4ccc(Cl)s4)nc31)[C@H](O)[C@@H]2O	male Sprague-Dawley rat	oral	3 mg/kg		170 ng·h/mL
COc1nc(-c2cc(C)c(N[C@@H](C)c3cc(F)cc(F)c3)nn2)ccc1-n1cnc(C)c1	male Sprague-Dawley rat	intravenous	1 mg/kg	single dose	6350 ng·h/mL
COc1ccc(C(C)=O)c(O)c1	male Sprague-Dawley rat	oral	100 mg/kg		33600 ng·h/mL
CNCc1cc(-c2ccccc2F)n(S(=O)(=O)c2cccnc2)c1	Sprague-Dawley rat	oral	10 mg/kg		643 ng·h/mL
Cc1c(-c2ccccc2)cccc1N1C(=O)c2cc(CN[C@H](C(=O)O)C(C)O)c(OCc3cccc(C#N)c3)cc2C1=O (stereo partly shown)	Sprague-Dawley rat	intravenous	5 mg/kg		3240 ng·h/mL
COc1ccc2c(Cc3ccccc3F)c3n(c(=O)c2c1OC)CCc1cc2c(cc1-3)OCO2	rat	intravenous	5 mg/kg		22700 ng·h/mL
CCc1cc(C(=O)NC)c2nccc(N3CCc4c(cc(Cn5ccnc5)cc4-c4cn(C)nc4C(F)(F)F)C3=O)c2c1	male Sprague-Dawley rat	oral	50 mg/kg	single dose	11100 ng·h/mL
C=CC(=O)N1CC2CC(n3nc(-c4ccc(C(=O)Nc5ccccn5)cc4)c4c(N)ncnc43)CC2C1 (stereo not shown)	male Wistar rat	oral	30 mg/kg		4720 ng·h/mL
O=C(Nc1cc(F)c(F)c(F)c1)c1ccc(F)c(S(=O)(=O)NCc2cccc(B(O)O)c2)c1	male Sprague-Dawley rat	oral	20 mg/kg		34.3 ng·h/mL
CCc1cc(OC)c2nccc(N3CCc4c(cc(Cn5ccnc5)cc4-c4cn(C)nc4C(F)(F)F)C3=O)c2c1	male Sprague-Dawley rat	oral	50 mg/kg		10300 ng·h/mL
